Measured values from ChEMBL document CHEMBL3351651 (Bioorg Med Chem, 2014).

tested on: Mus musculus; assay: Hypolipidiemic activity in tyloxapol-induced ICR mouse hyperlipidemic model assessed as reduction in serum cholesterol level at 17 mg/kg, ip after 24 hrs; type: functional; design: scale not given: the % may be the effect or the level left; details: route intraperitoneal
How it was run: (§1)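 Male ICR mice (25–30 g) were kept at 24 °C with a 12 h light/dark cycle on standard pellet diet with free water. Hyperlipidemia was induced with tyloxapol (400 per table) and test agents were given ip. After 24 h, retro-orbital blood was centrifuged and serum TC, HDL-C and TG were measured. LDL-C was calculated by the Friedewald equation. Assays were run in duplicate; values are means of 6 mice.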

Question: For CCC(C)(C)C(=O)O[C@H]1C[C@@H](C)C=C2C=C[C@H](C)[C@H](CC[C@@H]3C[C@@H](O)CC(=O)O3)[C@H]21 [SIMVASTATIN], which Activity is on record?
Answer: -63.46%

tested on: Mus musculus; assay: Hypolipidiemic activity in tyloxapol-induced ICR mouse hyperlipidemic model assessed as reduction in serum cholesterol level at 25 mg/kg, ip after 24 hrs; type: functional; design: scale not given: the % may be the effect or the level left; details: route intraperitoneal

Question: With CCCc1cc(OC)c(OCC(=O)OC)cc1O as the compound, how does the Activity read?
Answer: -79.77%

Question: Which Activity does the source give for CCCc1cc(OC)c(OC)cc1O here?
Answer: -71.84%

Question: With COc1cc(O)c(C(C)=O)cc1OC as the compound, how does the Activity read?
Answer: -71.84%

Question: For CCCCc1cc(OC)c(OCC(=O)OC)cc1O, which Activity is on record?
Answer: -70.62%

Question: With CCc1cc(OC)c(OC)cc1O as the compound, how does the Activity read?
Answer: -67.13%

tested on: Mus musculus; assay: Hypolipidiemic activity in tyloxapol-induced ICR mouse hyperlipidemic model assessed as reduction in serum cholesterol level at 50 mg/kg, ip after 24 hrs; type: functional; design: scale not given: the % may be the effect or the level left; details: route intraperitoneal

Question: Which Activity does the source give for CCCc1cc(OC)c(OCC(=O)OC)cc1O here?
Answer: -80.21%

Question: For CCCc1cc(OC)c(OC)cc1O, which Activity is on record?
Answer: -66.7%

Question: For COc1cc(O)c(C(C)=O)cc1OC, which Activity is on record?
Answer: -80.09%

Question: For CCCCc1cc(OC)c(OCC(=O)OC)cc1O, which Activity is on record?
Answer: -59.46%

Question: Which Activity does the source give for CCc1cc(OC)c(OC)cc1O here?
Answer: -73.41%

tested on: Mus musculus; assay: Hypolipidiemic activity in tyloxapol-induced ICR mouse hyperlipidemic model assessed as reduction in serum cholesterol level at 100 mg/kg, ip after 24 hrs; type: functional; design: scale not given: the % may be the effect or the level left; details: route intraperitoneal

Question: For CCCc1cc(OC)c(OCC(=O)OC)cc1O, which Activity is on record?
Answer: -74.02%

Question: Which Activity does the source give for CCCc1cc(OC)c(OC)cc1O here?
Answer: -69.22%

Question: With COc1cc(O)c(C(C)=O)cc1OC as the compound, how does the Activity read?
Answer: -80.12%

Question: With CCCCc1cc(OC)c(OCC(=O)OC)cc1O as the compound, how does the Activity read?
Answer: -79.95%

Question: For CCc1cc(OC)c(OC)cc1O, which Activity is on record?
Answer: -75.85%

tested on: Mus musculus; assay: Hypolipidiemic activity in tyloxapol-induced ICR mouse hyperlipidemic model assessed as reduction in serum LDL-cholesterol level at 17 mg/kg, ip after 24 hrs; type: functional; design: scale not given: the % may be the effect or the level left; details: route intraperitoneal; how it was run: as §1

Question: Which Activity does the source give for CCC(C)(C)C(=O)O[C@H]1C[C@@H](C)C=C2C=C[C@H](C)[C@H](CC[C@@H]3C[C@@H](O)CC(=O)O3)[C@H]21 [SIMVASTATIN] here?
Answer: -84.31%

tested on: Mus musculus; assay: Hypolipidiemic activity in tyloxapol-induced ICR mouse hyperlipidemic model assessed as reduction in serum LDL-cholesterol level at 25 mg/kg, ip after 24 hrs; type: functional; design: scale not given: the % may be the effect or the level left; details: route intraperitoneal

Question: Which Activity does the source give for CCCc1cc(OC)c(OCC(=O)OC)cc1O here?
Answer: -89.32%

Question: Which Activity does the source give for CCCc1cc(OC)c(OC)cc1O here?
Answer: -78.15%

Question: With COc1cc(O)c(C(C)=O)cc1OC as the compound, how does the Activity read?
Answer: -76.23%

Question: Which Activity does the source give for CCCCc1cc(OC)c(OCC(=O)OC)cc1O here?
Answer: -77.77%

Question: Which Activity does the source give for CCc1cc(OC)c(OC)cc1O here?
Answer: -72.47%

tested on: Mus musculus; assay: Hypolipidiemic activity in tyloxapol-induced ICR mouse hyperlipidemic model assessed as reduction in serum LDL-cholesterol level at 50 mg/kg, ip after 24 hrs; type: functional; design: scale not given: the % may be the effect or the level left; details: route intraperitoneal

Question: Which Activity does the source give for CCCc1cc(OC)c(OCC(=O)OC)cc1O here?
Answer: -87.97%

Question: With CCCc1cc(OC)c(OC)cc1O as the compound, how does the Activity read?
Answer: -71.61%

Question: Which Activity does the source give for COc1cc(O)c(C(C)=O)cc1OC here?
Answer: -87.01%

Question: Which Activity does the source give for CCCCc1cc(OC)c(OCC(=O)OC)cc1O here?
Answer: -62.75%

Question: For CCc1cc(OC)c(OC)cc1O, which Activity is on record?
Answer: -78.34%

tested on: Mus musculus; assay: Hypolipidiemic activity in tyloxapol-induced ICR mouse hyperlipidemic model assessed as reduction in serum LDL-cholesterol level at 100 mg/kg, ip after 24 hrs; type: functional; design: scale not given: the % may be the effect or the level left; details: route intraperitoneal

Question: With CCCc1cc(OC)c(OCC(=O)OC)cc1O as the compound, how does the Activity read?
Answer: -81.23%

Question: With CCCc1cc(OC)c(OC)cc1O as the compound, how does the Activity read?
Answer: -73.63%

Question: For COc1cc(O)c(C(C)=O)cc1OC, which Activity is on record?
Answer: -87.68%

Question: For CCCCc1cc(OC)c(OCC(=O)OC)cc1O, which Activity is on record?
Answer: -89.51%

Question: For CCc1cc(OC)c(OC)cc1O, which Activity is on record?
Answer: -83.93%

tested on: Mus musculus; assay: Hypolipidiemic activity in tyloxapol-induced ICR mouse hyperlipidemic model assessed as increase in serum HDL-cholesterol level at 17 mg/kg, ip after 24 hrs; type: functional; details: route intraperitoneal; how it was run: as §1

Question: For CCC(C)(C)C(=O)O[C@H]1C[C@@H](C)C=C2C=C[C@H](C)[C@H](CC[C@@H]3C[C@@H](O)CC(=O)O3)[C@H]21 [SIMVASTATIN], which Activity is on record?
Answer: 292.2%

tested on: Mus musculus; assay: Hypolipidiemic activity in tyloxapol-induced ICR mouse hyperlipidemic model assessed as increase in serum HDL-cholesterol level at 25 mg/kg, ip after 24 hrs; type: functional; details: route intraperitoneal

Question: Which Activity does the source give for CCCc1cc(OC)c(OCC(=O)OC)cc1O here?
Answer: 91.53%

Question: With CCCc1cc(OC)c(OC)cc1O as the compound, how does the Activity read?
Answer: 49.15%

Question: For COc1cc(O)c(C(C)=O)cc1OC, which Activity is on record?
Answer: -4.75%

Question: For CCCCc1cc(OC)c(OCC(=O)OC)cc1O, which Activity is on record?
Answer: 11.86%

Question: For CCc1cc(OC)c(OC)cc1O, which Activity is on record?
Answer: 33.9%

tested on: Mus musculus; assay: Hypolipidiemic activity in tyloxapol-induced ICR mouse hyperlipidemic model assessed as increase in serum HDL-cholesterol level at 50 mg/kg, ip after 24 hrs; type: functional; details: route intraperitoneal

Question: Which Activity does the source give for CCCc1cc(OC)c(OCC(=O)OC)cc1O here?
Answer: 57.63%

Question: Which Activity does the source give for CCCc1cc(OC)c(OC)cc1O here?
Answer: 25.42%

Question: With COc1cc(O)c(C(C)=O)cc1OC as the compound, how does the Activity read?
Answer: 44.07%

Question: Which Activity does the source give for CCCCc1cc(OC)c(OCC(=O)OC)cc1O here?
Answer: -3.39%

Question: For CCc1cc(OC)c(OC)cc1O, which Activity is on record?
Answer: 25.42%

tested on: Mus musculus; assay: Hypolipidiemic activity in tyloxapol-induced ICR mouse hyperlipidemic model assessed as increase in serum HDL-cholesterol level at 100 mg/kg, ip after 24 hrs; type: functional; details: route intraperitoneal

Question: With CCCc1cc(OC)c(OCC(=O)OC)cc1O as the compound, how does the Activity read?
Answer: 50.85%

Question: Which Activity does the source give for CCCc1cc(OC)c(OC)cc1O here?
Answer: 15.25%

Question: For COc1cc(O)c(C(C)=O)cc1OC, which Activity is on record?
Answer: 55.93%

Question: With CCCCc1cc(OC)c(OCC(=O)OC)cc1O as the compound, how does the Activity read?
Answer: 89.83%

Question: For CCc1cc(OC)c(OC)cc1O, which Activity is on record?
Answer: 71.19%

tested on: Mus musculus; assay: Hypolipidemic activity in tyloxapol-induced ICR mouse hyperlipidemic model assessed as reduction in serum triglyceride level at 17 mg/kg, ip after 24 hrs; type: functional; design: scale not given: the % may be the effect or the level left; details: route intraperitoneal; how it was run: as §1

Question: For CCC(C)(C)C(=O)O[C@H]1C[C@@H](C)C=C2C=C[C@H](C)[C@H](CC[C@@H]3C[C@@H](O)CC(=O)O3)[C@H]21 [SIMVASTATIN], which Activity is on record?
Answer: -57%

tested on: Mus musculus; assay: Hypolipidiemic activity in tyloxapol-induced ICR mouse hyperlipidemic model assessed as reduction in serum triglyceride level at 25 mg/kg, ip after 24 hrs; type: functional; design: scale not given: the % may be the effect or the level left; details: route intraperitoneal

Question: Which Activity does the source give for CCCc1cc(OC)c(OCC(=O)OC)cc1O here?
Answer: -84.13%

Question: Which Activity does the source give for CCCc1cc(OC)c(OC)cc1O here?
Answer: -82.75%

Question: For COc1cc(O)c(C(C)=O)cc1OC, which Activity is on record?
Answer: -59.63%

Question: With CCCCc1cc(OC)c(OCC(=O)OC)cc1O as the compound, how does the Activity read?
Answer: -20.46%

Question: With CCc1cc(OC)c(OC)cc1O as the compound, how does the Activity read?
Answer: -76.79%

tested on: Mus musculus; assay: Hypolipidiemic activity in tyloxapol-induced ICR mouse hyperlipidemic model assessed as reduction in serum triglyceride level at 50 mg/kg, ip after 24 hrs; type: functional; design: scale not given: the % may be the effect or the level left; details: route intraperitoneal

Question: With CCCc1cc(OC)c(OCC(=O)OC)cc1O as the compound, how does the Activity read?
Answer: -81.93%

Question: For CCCc1cc(OC)c(OC)cc1O, which Activity is on record?
Answer: -73.85%

Question: With COc1cc(O)c(C(C)=O)cc1OC as the compound, how does the Activity read?
Answer: -80.92%

Question: Which Activity does the source give for CCCCc1cc(OC)c(OCC(=O)OC)cc1O here?
Answer: -49.82%

Question: With CCc1cc(OC)c(OC)cc1O as the compound, how does the Activity read?
Answer: -86.97%

tested on: Mus musculus; assay: Hypolipidiemic activity in tyloxapol-induced ICR mouse hyperlipidemic model assessed as reduction in serum triglyceride level at 100 mg/kg, ip after 24 hrs; type: functional; design: scale not given: the % may be the effect or the level left; details: route intraperitoneal

Question: For CCCc1cc(OC)c(OCC(=O)OC)cc1O, which Activity is on record?
Answer: -71.38%

Question: With CCCc1cc(OC)c(OC)cc1O as the compound, how does the Activity read?
Answer: -77.98%

Question: For COc1cc(O)c(C(C)=O)cc1OC, which Activity is on record?
Answer: -82.11%

Question: With CCCCc1cc(OC)c(OCC(=O)OC)cc1O as the compound, how does the Activity read?
Answer: -82.75%

Question: For CCc1cc(OC)c(OC)cc1O, which Activity is on record?
Answer: -81.65%

tested on: not listed separately; assay: Metabolic stability in presence of pepsin (unknown origin) assessed as retention time by HPLC analysis; type: ADME; details: human, isolated protein

Question: With COc1cc(O)c(C(C)=O)cc1OC as the compound, how does the Retention_time read?
Answer: 8.57 min

Question: With CCCCc1cc(OC)c(OCC(=O)OC)cc1O as the compound, how does the Retention_time read?
Answer: 13.81 min

Question: With CCc1cc(OC)c(OC)cc1O as the compound, how does the Retention_time read?
Answer: 6.95 min

tested on: not listed separately; assay: Metabolic stability in presence of alpha-chymotrypsin (unknown origin) assessed as retention time by HPLC analysis; type: ADME; details: human

Question: Which Retention_time does the source give for COc1cc(O)c(C(C)=O)cc1OC here?
Answer: 8.58 min

Question: With CCCCc1cc(OC)c(OCC(=O)OC)cc1O as the compound, how does the Retention_time read?
Answer: 13.8 min

Question: Which Retention time does the source give for CCc1cc(OC)c(OC)cc1O here?
Answer: 6.94 min
